The record followed here is ChEMBL document CHEMBL1122592, “Synthesis and evaluation of radioiodinated terminal p-iodophenyl-substituted alpha- and beta-methyl-branched fatty acids” (1984).

Common to all, as to assay type: functional
For experiment [1], the system named is Rattus norvegicus. Kind of experiment: Heart uptake in percent injected dose/gram (range) was determined in female fischer rat after 1251-labelled compound complexed with bovine serum albumin was injected intravenously after 5 minutes. An outline of the steps:
(§1)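 Female Fischer 344 rats, 10–12 weeks old (170–200 g), fed and watered ad libitum. ¹²⁵I-labeled fatty acid in 0.5 mL absolute ethanol added dropwise to stirred 6% bovine serum albumin at 40 °C (final ethanol 10%), 0.22-μm filtered, given into a lateral tail vein under ether anesthesia. At set times: ether anesthesia, cervical fracture, organs excised, rinsed, blotted, weighed and gamma counted. Values are % injected dose/g, 3–4 rats per time point.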

The test system of experiment [2] is Rattus norvegicus. Kind of experiment: Heart uptake in percent injected dose/gram (range) was determined in female fischer rat after 1251-labelled compound complexed with bovine serum albumin was injected intravenously after 60 minutes. The procedure, abridged: as §1
Experiment [3] relates to Rattus norvegicus. The experiment can be described thus: Lungs uptake in percent injected dose/gram (range) was determined in female fischer rat after 1251-labelled compound complexed with bovine serum albumin was injected intravenously after 5 minutes. The procedure, abridged:
as §1

In experiment [4] the test system is Rattus norvegicus. The experiment can be described thus: Lungs uptake in percent injected dose/gram (range) was determined in female fischer rat after 1251-labelled compound complexed with bovine serum albumin was injected intravenously after 60 minutes. An outline of the steps:
as §1

The test system of experiment [5] is Rattus norvegicus. The experiment can be described thus: Blood uptake in percent injected dose/gram (range) was determined in female fischer rat after 1251-labelled compound complexed with bovine serum albumin was injected intravenously after 5 minutes. An outline of the steps: as §1
The subject of experiment [6] is Rattus norvegicus. Kind of experiment: Blood uptake in percent injected dose/gram (range) was determined in female fischer rat after 1251-labelled compound complexed with bovine serum albumin was injected intravenously after 60 minutes. An outline of the steps:
as §1

The subject of experiment [7] is Rattus norvegicus. Kind of experiment: Thyroid uptake in percent injected dose/gram (range) was determined in female fischer rat after 1251-labelled compound complexed with bovine serum albumin was injected intravenously after 5 minutes. The procedure, abridged: as §1
The subject of experiment [8] is Rattus norvegicus. Kind of experiment: Thyroid uptake in percent injected dose/gram (range) was determined in female fischer rat after 1251-labelled compound complexed with bovine serum albumin was injected intravenously after 60 minutes. An outline of the steps: as §1
In experiment [9] the test system is Rattus norvegicus. The experiment can be described thus: Kidneys uptake in percent injected dose/gram (range) was determined in female fischer rat after 1251-labelled compound complexed with bovine serum albumin was injected intravenously after 5 minutes. The procedure, abridged: as §1
In experiment [10] the test system is Rattus norvegicus. The experiment can be described thus: Kidneys uptake in percent injected dose/gram (range) was determined in female fischer rat after 1251-labelled compound complexed with bovine serum albumin was injected intravenously after 60 minutes. An outline of the steps: as §1
Experiment [11] has as its system Rattus norvegicus. Kind of experiment: Liver uptake in percent injected dose/gram (range) was determined in female fischer rat after 1251-labelled compound complexed with bovine serum albumin was injected intravenously after 5 minutes. An outline of the steps: as §1
Experiment [12] concerns Rattus norvegicus. The experiment can be described thus: Liver uptake in percent injected dose/gram (range) was determined in female fischer rat after 1251-labelled compound complexed with bovine serum albumin was injected intravenously after 60 min. The procedure, abridged: as §1
The subject of experiment [13] is Rattus norvegicus. The experiment can be described thus: Heart uptake in percent injected dose/gram (range) was determined in female fischer rat after 1251-labelled compound complexed with bovine serum albumin was injected intravenously after 5 hours. An outline of the steps: as §1
The subject of experiment [14] is Rattus norvegicus. The experiment can be described thus: Heart uptake in percent injected dose/gram (range) was determined in female fischer rat after 1251-labelled compound complexed with bovine serum albumin was injected intravenously after 30 minutes. The procedure, abridged:
as §1

The subject of experiment [15] is Rattus norvegicus. The experiment can be described thus: Kidneys uptake in percent injected dose/gram (range) was determined in female fischer rat after 1251-labelled compound complexed with bovine serum albumin was injected intravenously after 30 minutes. An outline of the steps:
as §1

In experiment [16] the test system is Rattus norvegicus. The experiment can be described thus: Lungs uptake in percent injected dose/gram (range) was determined in female fischer rat after 1251-labelled compound complexed with bovine serum albumin was injected intravenously after 5 hours. An outline of the steps: as §1
For experiment [17], the system named is Rattus norvegicus. The experiment can be described thus: Blood uptake in percent injected dose/gram (range) was determined in female fischer rat after 1251-labelled compound complexed with bovine serum albumin was injected intravenously after 30 minutes. An outline of the steps: as §1
In experiment [18] the test system is Rattus norvegicus. The experiment can be described thus: Blood uptake in percent injected dose/gram (range) was determined in female fischer rat after 1251-labelled compound complexed with bovine serum albumin was injected intravenously after 5 hours. The procedure, abridged: as §1
The subject of experiment [19] is Rattus norvegicus. The experiment can be described thus: Thyroid uptake in percent injected dose/gram (range) was determined in female fischer rat after 1251-labelled compound complexed with bovine serum albumin was injected intravenously after 30 minutes. An outline of the steps: as §1
Experiment [20] concerns Rattus norvegicus. Kind of experiment: Thyroid uptake in percent injected dose/gram (range) was determined in female fischer rat after 1251-labelled compound complexed with bovine serum albumin was injected intravenously after 5 hours. The procedure, abridged:
as §1

In experiment [21] the test system is Rattus norvegicus. The experiment can be described thus: Kidneys uptake in percent injected dose/gram (range) was determined in female fischer rat after 1251-labelled compound complexed with bovine serum albumin was injected intravenously after 5 hours. The procedure, abridged: as §1
The test system of experiment [22] is Rattus norvegicus. Kind of experiment: Liver uptake in percent injected dose/gram (range) was determined in female fischer rat after 1251-labelled compound complexed with bovine serum albumin was injected intravenously after 30 minutes. The procedure, abridged: as §1
Experiment [23] has as its system Rattus norvegicus. Kind of experiment: Liver uptake in percent injected dose/gram (range) was determined in female fischer rat after 1251-labelled compound complexed with bovine serum albumin was injected intravenously after 5 hours. The procedure, abridged: as §1
Experiment [24] relates to Rattus norvegicus. The experiment can be described thus: Lungs uptake in percent injected dose/gram (range) was determined in female fischer rat after 1251-labelled compound complexed with bovine serum albumin was injected intravenously after 30 minutes. An outline of the steps:
as §1

Experiment [25] concerns Rattus norvegicus. The experiment can be described thus: Heart uptake in percent injected dose/gram (range) was determined in female fischer rat after 1251-labelled compound complexed with bovine serum albumin was injected intravenously after 4 hours. The procedure, abridged:
as §1

The subject of experiment [26] is Rattus norvegicus. The experiment can be described thus: Kidneys uptake in percent injected dose/gram (range) was determined in female fischer rat after 1251-labelled compound complexed with bovine serum albumin was injected intravenously after 4 hours. The procedure, abridged:
as §1

Experiment [27] concerns Rattus norvegicus. Kind of experiment: Blood uptake in percent injected dose/gram (range) was determined in female fischer rat after 1251-labelled compound complexed with bovine serum albumin was injected intravenously after 4 hours. An outline of the steps:
as §1

The test system of experiment [28] is Rattus norvegicus. The experiment can be described thus: Lungs uptake in percent injected dose/gram (range) was determined in female fischer rat after 1251-labelled compound complexed with bovine serum albumin was injected intravenously after 4 hours. An outline of the steps: as §1
Experiment [29] relates to Rattus norvegicus. Kind of experiment: Thyroid uptake in percent injected dose/gram (range) was determined in female fischer rat after 1251-labelled compound complexed with bovine serum albumin was injected intravenously after 4 hours. The procedure, abridged:
as §1

The test system of experiment [30] is Rattus norvegicus. The experiment can be described thus: Thyroid uptake in percent injected dose/gram (range) was determined in female fischer rat after 1251-labelled compound complexed with bovine serum albumin was injected intravenously after 60 min. The procedure, abridged: as §1
Experiment [31] relates to Rattus norvegicus. The experiment can be described thus: Liver uptake in percent injected dose/gram (range) was determined in female fischer rat after 1251-labelled compound complexed with bovine serum albumin was injected intravenously after 4 hours. The procedure, abridged:
as §1

With `O=C(O)CCCCCCCCCCCCCc1ccc(I)cc1`, the Activity in the experiment with Rattus norvegicus [1] was 2.72%; in the experiment with Rattus norvegicus [2], 1.78%; in the experiment on Rattus norvegicus [3] it was 1.55%; with Rattus norvegicus [4], 1.39%; in the experiment with Rattus norvegicus [5], 1.58%; in the experiment with Rattus norvegicus [6], 1.48%. For the same compound, the Activity with Rattus norvegicus [7] was 1.64%; with Rattus norvegicus [8], 2.56%; with Rattus norvegicus [9], 1.64%; with Rattus norvegicus [10], 1.94%; with Rattus norvegicus [11], 4.82%; in the experiment with Rattus norvegicus [12] it was 2.04%.

`CC(CCCCCCCCCCCCc1ccc(I)cc1)C(=O)O` (racemic): the Activity was 1.71% with Rattus norvegicus [1]; 1.52% with Rattus norvegicus [2]; 0.59% in the experiment with Rattus norvegicus [13]; 1.58% in the experiment with Rattus norvegicus [14]; 1.95% with Rattus norvegicus [15]; 0.77% in the experiment with Rattus norvegicus [16]. Besides, the Activity with Rattus norvegicus [3] was found to be 1.13%; in the experiment on Rattus norvegicus [4] it was 1.13%; with Rattus norvegicus [17] it was 1.83%; in the experiment on Rattus norvegicus [18] it was 1.07%; with Rattus norvegicus [5], 1.8%; in the experiment with Rattus norvegicus [6], 1.64%. Further, the Activity in the experiment on Rattus norvegicus [19] stood at 5.3%; with Rattus norvegicus [20], 13.95%; with Rattus norvegicus [7], 7.56%; in the experiment with Rattus norvegicus [8], 11.5%; with Rattus norvegicus [21] it was 1.36%; in the experiment on Rattus norvegicus [9] it was 1.68%. Further, the Activity came to 1.85% in the experiment on Rattus norvegicus [10]; 3.85% with Rattus norvegicus [22]; 1.52% with Rattus norvegicus [23]; 7.61% with Rattus norvegicus [11]; 2.94% in the experiment on Rattus norvegicus [12]; 1.03% in the experiment with Rattus norvegicus [24].

On to `CC(CCCCCCCCCCCCc1ccc(I)cc1)CC(=O)O` (racemic) [IODOFILTIC ACID], for which the Activity is reported as 4.62% in the experiment with Rattus norvegicus [1]; 4.26% in the experiment on Rattus norvegicus [2]; 2.27% in the experiment with Rattus norvegicus [25]; 3.63% with Rattus norvegicus [14]; 1.71% with Rattus norvegicus [15]; 1.49% in the experiment with Rattus norvegicus [26]. Besides, the Activity in the experiment on Rattus norvegicus [3] is listed as 1.45%; with Rattus norvegicus [4], 1.21%; in the experiment with Rattus norvegicus [17] it was 1.6%; in the experiment with Rattus norvegicus [27], 1.13%; in the experiment with Rattus norvegicus [28], 0.91%; with Rattus norvegicus [5] it was 0.71%. In addition, the Activity in the experiment with Rattus norvegicus [6] is 1.7%; in the experiment with Rattus norvegicus [19], 9.26%; in the experiment with Rattus norvegicus [29], 9.69%; in the experiment on Rattus norvegicus [7], 6.78%; with Rattus norvegicus [30] it was 10.66%; in the experiment on Rattus norvegicus [9], 1.08%. Moreover, the Activity in the experiment on Rattus norvegicus [10] is given as 2.14%; in the experiment with Rattus norvegicus [22] it was 3.66%; in the experiment with Rattus norvegicus [31], 0.95%; in the experiment with Rattus norvegicus [11], 8.32%; with Rattus norvegicus [12] it was 1.92%; in the experiment on Rattus norvegicus [24] it was 1.15%.

`O=C(O)CCCCCCCCCCCCCCc1ccc(I)cc1` [IOCANLIDIC ACID]: the Activity in the experiment with Rattus norvegicus [1] worked out at 2.98%; with Rattus norvegicus [2], 2.34%; in the experiment with Rattus norvegicus [25], 0.93%; in the experiment with Rattus norvegicus [14], 2.67%; with Rattus norvegicus [15] it was 1.08%; with Rattus norvegicus [26], 0.88%. Besides, the Activity in the experiment with Rattus norvegicus [3] came out at 1.26%; with Rattus norvegicus [4], 1.29%; with Rattus norvegicus [17], 1.5%; in the experiment with Rattus norvegicus [27] it was 0.7%; in the experiment on Rattus norvegicus [28] it was 0.97%; in the experiment on Rattus norvegicus [5], 0.91%. The Activity is given as 1.32% with Rattus norvegicus [6]; 10.28% in the experiment on Rattus norvegicus [19]; 8.54% in the experiment with Rattus norvegicus [29]; 7.08% in the experiment on Rattus norvegicus [7]; 7.37% in the experiment with Rattus norvegicus [8]; 0.84% with Rattus norvegicus [9]. Moreover, the Activity in the experiment with Rattus norvegicus [10] was 1.05%; with Rattus norvegicus [22], 5.31%; with Rattus norvegicus [31], 1.72%; in the experiment with Rattus norvegicus [11] it was 6.69%; in the experiment on Rattus norvegicus [12], 3.76%; in the experiment with Rattus norvegicus [24] it was 1.36%.
